High-throughput results (PubChem BioAssay)
Shown are actives, neighbours in structure and some others; about 4.7% of the full set was active somewhere.
697 NFkB inh – inhibitors of the PMA/ionomycin-induced NF-kB reporter in 697 B cells; 697 B-cell NF-kB luciferase reporter, 16 h; inhibition, % at 4 µM; actives 0.33% (n = 330,000); AID 435022; in the data active means inhibition above about 35%
Jurkat NFkB inh – lowers PMA/ionomycin-induced NF-kB signal in Jurkat cells | PMA/ionomycin-induced NF-kB luciferase reporter, luminescence | inhibition, % at 4 µM | actives 0.53% (n = 330,000); in the data active means inhibition above about 50%
Mdm2-MdmX inh – human Mdm2/MdmX binding inhibition | inhibition, % at 8 µM | O15151+Q00987 | SaOS-2 split-luciferase Mdm2/MdmX complementation, luminescence | actives 3% (n = 330,000);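 active means inhibition of at least 50% at 8 µM in the primary screen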
VIM-2 inhibitor – blocks Pseudomonas aeruginosa VIM-2 metallo-beta-lactamase; purified VIM-2, nitrocefin hydrolysis, epi-absorbance fluorescence; inhibition, % at 5.6 µM; actives 0.89% (n = 290,000);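 active means inhibition above the mean of all tested compounds plus 3 SD, cutoff set per screening run, cut at about 7.5% in these data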;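 further: red hydrolysis product quenches plate fluorescence so inhibitors raise well fluorescence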
aSyn UTR inh – 5' untranslated region of α-synuclein, MLPCN primary screen; inhibition, % (tested at 7.5 µM); actives 0.82% (n = 300,000); AID 1813; alpha-synuclein 5'UTR reporter, inhibitor activity; in the data active means inhibition above about 60%;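 further: H4 neuroglioblastoma cells stably carrying SNCA 5'UTR luciferase fusion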
IMP-1 inh-1 – blocks Pseudomonas aeruginosa IMP-1 metallo-beta-lactamase; purified IMP-1, nitrocefin hydrolysis, epi-absorbance fluorescence; inhibition, % at 5.6 µM; actives 0.45% (n = 290,000);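 active means inhibition above the mean plus 3 SD of all compounds in the same screening run, cut at about 4.5% in these data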
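Test system: recombinant IMP-1 enzyme, purified / Medium: HEPES buffer pH 7.1 with ZnSO4 and Brij 35 / Doses: single dose, 5.6 µM / Times: 25 °C, 15 min preincubation, 25 min reaction / Detection: Epi-absorbance via hydrolysed-nitrocefin quenching of white-plate fluorescence, 480/530 nm, EDTA stop / Evaluation: percent inhibition from optical density relative to buffer-blank wells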
IMP-1 inh-2 – IMP-1 inhibition, counter-screen for VIM-2 inhibitors | shares compounds with VIM-2 inhibitor | purified IMP-1, nitrocefin hydrolysis, epi-absorbance fluorescence | inhibition, % at 5.6 µM | 1,300 tested, under 10 active; call rule not given here
VIM-2 FRET inh – VIM-2 FRET inhibition, artifact counter-screen; shares compounds with VIM-2 inhibitor; purified VIM-2, CCF2 FRET substrate hydrolysis; actives 23% (n = 1,300); AID 1857; inhibition, % at 5.6 µM;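 active means inhibition above the mean of all tested compounds plus 3 SD, cut at about 19% in these data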
TEM-1 inh – TEM-1 inhibition, counter-screen for VIM-2 inhibitors. shares compounds with VIM-2 inhibitor. inhibition, % at 5.6 µM. Purified TEM-1, nitrocefin hydrolysis, epi-absorbance fluorescence. actives 3% (n = 1,300). AID 1866;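 active means inhibition above that campaign's mean inhibition plus 3 SD, cut at about 0.46% in these data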
Target sequence (P62593 whole entry, looked up): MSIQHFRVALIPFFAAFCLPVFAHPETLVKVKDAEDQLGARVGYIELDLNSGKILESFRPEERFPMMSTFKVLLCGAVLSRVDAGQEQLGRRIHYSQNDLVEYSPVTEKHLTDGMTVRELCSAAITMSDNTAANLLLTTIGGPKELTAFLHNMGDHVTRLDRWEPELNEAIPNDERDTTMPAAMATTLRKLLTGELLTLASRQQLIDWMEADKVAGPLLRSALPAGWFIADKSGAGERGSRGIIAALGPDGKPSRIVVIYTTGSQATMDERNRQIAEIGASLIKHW
VIM-2 confirm 2 – confirmation of P. aeruginosa VIM-2 metallo-beta-lactamase inhibitors | shares compounds with VIM-2 inhibitor | purified VIM-2, nitrocefin hydrolysis, epi-absorbance | inhibition, % at 5.6 µM | actives 96% (n = 1,300) | AID 2187;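 active means inhibition of the VIM-2 beta-lactamase enzyme above about 11% from the earlier first-round screen, limit read from the data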
Of the large screens only hits and unclear results are named; the others gave an inactive call (follow-up assays come after a bar, where shown).

CC(=O)Nc1ccc2nc(NC(=O)c3ccc([N+](=O)[O-])s3)sc2c1	none
CCOC(=O)c1sc(/S(C)=N\S(=O)(=O)c2cccc(Cl)c2)c2c1CCC=C2 (stereo unspecified)	none
O=C(CSc1nc2ccccc2c(=O)n1CCCO)Nc1ccc2c(c1)OCCO2	none (no result: VIM-2 inhibitor, aSyn UTR inh, IMP-1 inh-1)
CC(C)(C)c1ccc(C(=O)CC(=O)c2cc(Cl)ccc2O)cc1	none
NC(=O)c1ccc(NC(=O)CCCN2C(=O)NC3(CCCC3)C2=O)cc1	none (no result: VIM-2 inhibitor, aSyn UTR inh, IMP-1 inh-1)
Cc1ccc(NC2=Nc3ccccc3N3C2=Nc2c(c(C)nn2-c2ccccc2)C3c2ccc(O)c(O)c2)cc1 (stereo unspecified)	none (no result: 697 NFkB inh, Jurkat NFkB inh, Mdm2-MdmX inh, aSyn UTR inh)
CCOc1ccccc1C(=O)Nc1ccccc1C(N)=O	none
CC(=O)Nc1cccc(OCCCNC(=O)C2CCC2)c1	none
Cc1cc(OCCCn2ccnc2)ccc1[N+](=O)[O-]	VIM-2 inhibitor 28 | IMP-1 inh-2 inactive | VIM-2 FRET inh inactive | TEM-1 inh inactive | VIM-2 confirm 2 39
Cc1nc(-c2ccccn2)nc(SCC(=O)c2ccccc2)c1Cl	VIM-2 inhibitor 54 | IMP-1 inh-2 inactive | VIM-2 FRET inh inactive | TEM-1 inh inactive | VIM-2 confirm 2 72
O=[N+]([O-])c1cc(Cl)ccc1Sc1cccc2cccnc12	none
O=C1c2cccc3cccc(c23)C(=O)N1c1nncs1	VIM-2 inhibitor 13 | IMP-1 inh-2 inactive | VIM-2 FRET inh inactive | TEM-1 inh inactive | VIM-2 confirm 2 24
COc1ccc(-c2nnc3c4ccccc4c(C)nn23)cc1S(=O)(=O)N1CCN(CCO)CC1	VIM-2 inhibitor 27 | IMP-1 inh-2 inactive | VIM-2 FRET inh inactive | TEM-1 inh inactive | VIM-2 confirm 2 40
COc1ccc(C(=O)N/N=C/c2ccc(N(C)c3ccccc3)cc2)cc1	none (no result: VIM-2 inhibitor, IMP-1 inh-1)
CCN(CC)CCSc1nnc2c3ccccc3n(Cc3ccccc3)c2n1	VIM-2 inhibitor 31 | IMP-1 inh-2 inactive | VIM-2 FRET inh inactive | TEM-1 inh inactive | VIM-2 confirm 2 49
COc1ccc(CCN2C(=O)c3ccccc3NC2c2cc(Cl)c(O)c(OC)c2)cc1 (stereo unspecified)	none
COc1ccc2c(c1)c(=O)c(C(=O)O)c(-c1ccc3c(c1)OCO3)n2C	VIM-2 inhibitor 40.3 | IMP-1 inh-2 inactive | VIM-2 FRET inh 73.2 | TEM-1 inh inactive | VIM-2 confirm 2 59.0
CSc1nnc(-c2cc3c(-c4ccccc4)nn(C)c3s2)n1C	VIM-2 inhibitor 19 | IMP-1 inh-2 inactive | VIM-2 FRET inh inactive | TEM-1 inh inactive | VIM-2 confirm 2 26
CCCCNC(=O)c1cc2c(=O)n3cccc(C)c3nc2s1	VIM-2 inhibitor 21 | IMP-1 inh-2 inactive | VIM-2 FRET inh inactive | TEM-1 inh inactive | VIM-2 confirm 2 25
COc1ccc(-c2n[nH]c(=S)n2-c2ccc3c(c2)OCCO3)cc1	VIM-2 inhibitor 13 | IMP-1 inh-2 inactive | VIM-2 FRET inh 34 | TEM-1 inh inactive | VIM-2 confirm 2 19
COC(=O)c1sccc1NC(=O)c1ccc(OC)cc1	none
O=C(CNC(=O)Cc1ccccc1)NCc1cccs1	none (no result: VIM-2 inhibitor, aSyn UTR inh, IMP-1 inh-1)
CC(NC(=O)CN1CCOCC1)c1ccc(F)cc1 (stereo unspecified)	none
N#C/C(=N\Nc1ccc(F)cc1)C(=N)N1CCCCC1	none
O=C1Nc2cc(C(=O)NCCCN3CCOCC3)ccc2S/C1=C/c1ccccc1F	VIM-2 inhibitor 30 | IMP-1 inh-2 inactive | VIM-2 FRET inh 49 | TEM-1 inh inactive | VIM-2 confirm 2 34
Cc1cccn2c(=O)c3cc(C(=O)NC4CCS(=O)(=O)C4)sc3nc12 (stereo unspecified)	VIM-2 inhibitor 15 | IMP-1 inh-2 inactive | VIM-2 FRET inh inactive | TEM-1 inh inactive | VIM-2 confirm 2 24
Cc1ccc(-c2c(C#N)c(N)n(-c3ccc(C)cc3)c(=O)c2C#N)cc1	none
